Columns and labels:
[1] = system: ZIKV; details: read-out: previously reported EC50; anti-ZIKV; cited from earlier work
[2] = system: Zika virus (ZIKV) MR766 strain; test: EC50 dose-response in ZIKV-infected Vero cells; format: cell-based; details: CC50/EC50, Vero cells
Method in brief: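 Vero CCL-81 monolayers were seeded at 1.2 × 10⁶ cells per plate one day before. Serial dilutions of test compound in DMEM (methods: 50–0.2 µM; legend: 0.2–100 µM) were added together with ZIKV MR766 at 100 TCID50/mL. Plates were held 6 days at 37 °C and 5% CO2, with virus and cell controls. Crystal violet read viability. EC50 came from four-parameter logistic fit of triplicate data. SI = CC50/EC50.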

[3] = CC50 cytotoxicity in uninfected Vero cells; format: cell-based; details: African green monkey
Method in brief: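 Vero CCL-81 cells in DMEM with 10% FBS were seeded at 1.2 × 10⁶ cells per plate one day ahead. Uninfected monolayers were exposed to serial dilutions of test compound in DMEM (50–0.2 µM) for 6 days at 37 °C and 5% CO2. Viability was read by crystal violet staining. CC50 came from four-parameter logistic nonlinear regression of triplicate data, with 95% CIs from log-transformed estimates.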

Row | SMILES | EC50 [1] [µM] | selectivity index (SI) [2] | CC50 at 6 days [3] [µM]
1 | COC1=C[C@]23CCCN2CCc2cc4c(cc2[C@@H]3[C@@H]1O)OCO4 [Cephalotaxine] | 40 |  | 
2 | CCCCC(CC)COC(=O)CC(C(=O)OCC(CC)CCCC)S(=O)(=O)O (stereo not drawn) [Docusate Sodium] |  | 3.49 | 8.19
